ChEMBL document CHEMBL4004835, “Discovery of Novel Disruptor of Silencing Telomeric 1-Like (DOT1L) Inhibitors using a Target-Specific Scoring Function for the (S)-Adenosyl-l-methionine (SAM)-Dependent Methyltransferase Family” (J Med Chem, 2017)

Key:
[1] = biological target: T1, Histone-lysine N-methyltransferase, H3 lysine-79 specific (Homo sapiens, UniProt Q8TEK3); experiment: Inhibition of N-terminal 6His-tagged human DOT1L (1 to 416 residues) expressed in Escherichia coli BL21(DE3) at 50 uM using histone H3 as substrate preincubated for 15 mins followed by SAM addition measured after 60 mins by AlphaLISA assay
Method in brief: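 DOT1L (80 nM final) preincubated with compound 15 min at 25 °C; SAM 1 mM and oligonucleosomes 0.25 ng/μL added in 50 mM Tris-HCl pH 8.0, 150 mM NaCl, 3 mM MgCl2, 0.1% BSA, 60 min at 25 °C; stopped with high-salt buffer; H3K79me2 detected with anti-H3 acceptor beads, biotinylated antibody, then streptavidin donor beads.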
Target sequence in this assay (Q8TEK3 whole entry, looked up, the tested form may be a part): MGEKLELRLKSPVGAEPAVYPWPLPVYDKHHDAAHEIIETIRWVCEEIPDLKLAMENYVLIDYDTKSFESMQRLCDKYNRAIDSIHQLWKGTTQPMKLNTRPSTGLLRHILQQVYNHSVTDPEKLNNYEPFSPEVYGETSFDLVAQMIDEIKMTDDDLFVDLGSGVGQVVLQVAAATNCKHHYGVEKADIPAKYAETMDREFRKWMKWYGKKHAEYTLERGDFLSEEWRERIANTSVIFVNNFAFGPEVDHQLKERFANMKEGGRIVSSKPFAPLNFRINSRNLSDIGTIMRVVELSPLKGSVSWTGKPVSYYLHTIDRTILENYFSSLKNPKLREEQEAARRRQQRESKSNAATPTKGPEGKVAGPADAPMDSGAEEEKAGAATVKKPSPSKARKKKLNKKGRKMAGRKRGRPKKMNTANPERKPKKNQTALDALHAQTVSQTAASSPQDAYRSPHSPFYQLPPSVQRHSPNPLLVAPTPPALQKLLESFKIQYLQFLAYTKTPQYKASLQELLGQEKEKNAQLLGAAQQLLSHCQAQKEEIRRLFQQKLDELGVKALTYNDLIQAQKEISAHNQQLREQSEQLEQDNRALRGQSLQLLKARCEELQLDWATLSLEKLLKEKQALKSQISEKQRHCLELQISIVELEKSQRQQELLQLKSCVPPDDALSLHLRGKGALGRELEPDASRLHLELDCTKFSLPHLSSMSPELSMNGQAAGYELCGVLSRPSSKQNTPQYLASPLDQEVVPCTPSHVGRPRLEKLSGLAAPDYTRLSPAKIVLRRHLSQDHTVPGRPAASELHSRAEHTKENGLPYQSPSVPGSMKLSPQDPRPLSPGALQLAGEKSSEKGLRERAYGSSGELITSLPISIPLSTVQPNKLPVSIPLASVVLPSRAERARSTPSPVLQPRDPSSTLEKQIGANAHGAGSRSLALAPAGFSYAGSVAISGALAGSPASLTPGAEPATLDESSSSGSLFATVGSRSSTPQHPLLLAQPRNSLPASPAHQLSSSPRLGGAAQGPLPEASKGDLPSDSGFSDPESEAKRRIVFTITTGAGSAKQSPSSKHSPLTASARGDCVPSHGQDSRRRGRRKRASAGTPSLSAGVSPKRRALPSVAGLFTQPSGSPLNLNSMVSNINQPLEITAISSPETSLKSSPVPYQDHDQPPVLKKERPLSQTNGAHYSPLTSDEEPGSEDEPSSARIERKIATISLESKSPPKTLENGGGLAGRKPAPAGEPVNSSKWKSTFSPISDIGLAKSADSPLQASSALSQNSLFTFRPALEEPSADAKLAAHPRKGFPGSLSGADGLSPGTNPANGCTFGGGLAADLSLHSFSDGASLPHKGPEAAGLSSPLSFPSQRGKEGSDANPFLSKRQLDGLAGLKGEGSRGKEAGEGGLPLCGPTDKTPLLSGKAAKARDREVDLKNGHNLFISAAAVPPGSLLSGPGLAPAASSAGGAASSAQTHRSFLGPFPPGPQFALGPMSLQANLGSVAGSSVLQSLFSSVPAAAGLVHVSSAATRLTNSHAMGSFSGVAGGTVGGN

[2] = biological target: Histone-lysine N-methyltransferase, H3 lysine-36 specific (Homo sapiens) (UniProt Q96L73); experiment: Inhibition of NSD1 (unknown origin) at 50 and 100 uM preincubated for 15 mins followed by substrate and [3H]-SAM addition after 120 mins by MicroBeta counting
Chain of Histone-lysine N-methyltransferase, H3 lysine-36 specific (Homo sapiens) (Q96L73 whole entry): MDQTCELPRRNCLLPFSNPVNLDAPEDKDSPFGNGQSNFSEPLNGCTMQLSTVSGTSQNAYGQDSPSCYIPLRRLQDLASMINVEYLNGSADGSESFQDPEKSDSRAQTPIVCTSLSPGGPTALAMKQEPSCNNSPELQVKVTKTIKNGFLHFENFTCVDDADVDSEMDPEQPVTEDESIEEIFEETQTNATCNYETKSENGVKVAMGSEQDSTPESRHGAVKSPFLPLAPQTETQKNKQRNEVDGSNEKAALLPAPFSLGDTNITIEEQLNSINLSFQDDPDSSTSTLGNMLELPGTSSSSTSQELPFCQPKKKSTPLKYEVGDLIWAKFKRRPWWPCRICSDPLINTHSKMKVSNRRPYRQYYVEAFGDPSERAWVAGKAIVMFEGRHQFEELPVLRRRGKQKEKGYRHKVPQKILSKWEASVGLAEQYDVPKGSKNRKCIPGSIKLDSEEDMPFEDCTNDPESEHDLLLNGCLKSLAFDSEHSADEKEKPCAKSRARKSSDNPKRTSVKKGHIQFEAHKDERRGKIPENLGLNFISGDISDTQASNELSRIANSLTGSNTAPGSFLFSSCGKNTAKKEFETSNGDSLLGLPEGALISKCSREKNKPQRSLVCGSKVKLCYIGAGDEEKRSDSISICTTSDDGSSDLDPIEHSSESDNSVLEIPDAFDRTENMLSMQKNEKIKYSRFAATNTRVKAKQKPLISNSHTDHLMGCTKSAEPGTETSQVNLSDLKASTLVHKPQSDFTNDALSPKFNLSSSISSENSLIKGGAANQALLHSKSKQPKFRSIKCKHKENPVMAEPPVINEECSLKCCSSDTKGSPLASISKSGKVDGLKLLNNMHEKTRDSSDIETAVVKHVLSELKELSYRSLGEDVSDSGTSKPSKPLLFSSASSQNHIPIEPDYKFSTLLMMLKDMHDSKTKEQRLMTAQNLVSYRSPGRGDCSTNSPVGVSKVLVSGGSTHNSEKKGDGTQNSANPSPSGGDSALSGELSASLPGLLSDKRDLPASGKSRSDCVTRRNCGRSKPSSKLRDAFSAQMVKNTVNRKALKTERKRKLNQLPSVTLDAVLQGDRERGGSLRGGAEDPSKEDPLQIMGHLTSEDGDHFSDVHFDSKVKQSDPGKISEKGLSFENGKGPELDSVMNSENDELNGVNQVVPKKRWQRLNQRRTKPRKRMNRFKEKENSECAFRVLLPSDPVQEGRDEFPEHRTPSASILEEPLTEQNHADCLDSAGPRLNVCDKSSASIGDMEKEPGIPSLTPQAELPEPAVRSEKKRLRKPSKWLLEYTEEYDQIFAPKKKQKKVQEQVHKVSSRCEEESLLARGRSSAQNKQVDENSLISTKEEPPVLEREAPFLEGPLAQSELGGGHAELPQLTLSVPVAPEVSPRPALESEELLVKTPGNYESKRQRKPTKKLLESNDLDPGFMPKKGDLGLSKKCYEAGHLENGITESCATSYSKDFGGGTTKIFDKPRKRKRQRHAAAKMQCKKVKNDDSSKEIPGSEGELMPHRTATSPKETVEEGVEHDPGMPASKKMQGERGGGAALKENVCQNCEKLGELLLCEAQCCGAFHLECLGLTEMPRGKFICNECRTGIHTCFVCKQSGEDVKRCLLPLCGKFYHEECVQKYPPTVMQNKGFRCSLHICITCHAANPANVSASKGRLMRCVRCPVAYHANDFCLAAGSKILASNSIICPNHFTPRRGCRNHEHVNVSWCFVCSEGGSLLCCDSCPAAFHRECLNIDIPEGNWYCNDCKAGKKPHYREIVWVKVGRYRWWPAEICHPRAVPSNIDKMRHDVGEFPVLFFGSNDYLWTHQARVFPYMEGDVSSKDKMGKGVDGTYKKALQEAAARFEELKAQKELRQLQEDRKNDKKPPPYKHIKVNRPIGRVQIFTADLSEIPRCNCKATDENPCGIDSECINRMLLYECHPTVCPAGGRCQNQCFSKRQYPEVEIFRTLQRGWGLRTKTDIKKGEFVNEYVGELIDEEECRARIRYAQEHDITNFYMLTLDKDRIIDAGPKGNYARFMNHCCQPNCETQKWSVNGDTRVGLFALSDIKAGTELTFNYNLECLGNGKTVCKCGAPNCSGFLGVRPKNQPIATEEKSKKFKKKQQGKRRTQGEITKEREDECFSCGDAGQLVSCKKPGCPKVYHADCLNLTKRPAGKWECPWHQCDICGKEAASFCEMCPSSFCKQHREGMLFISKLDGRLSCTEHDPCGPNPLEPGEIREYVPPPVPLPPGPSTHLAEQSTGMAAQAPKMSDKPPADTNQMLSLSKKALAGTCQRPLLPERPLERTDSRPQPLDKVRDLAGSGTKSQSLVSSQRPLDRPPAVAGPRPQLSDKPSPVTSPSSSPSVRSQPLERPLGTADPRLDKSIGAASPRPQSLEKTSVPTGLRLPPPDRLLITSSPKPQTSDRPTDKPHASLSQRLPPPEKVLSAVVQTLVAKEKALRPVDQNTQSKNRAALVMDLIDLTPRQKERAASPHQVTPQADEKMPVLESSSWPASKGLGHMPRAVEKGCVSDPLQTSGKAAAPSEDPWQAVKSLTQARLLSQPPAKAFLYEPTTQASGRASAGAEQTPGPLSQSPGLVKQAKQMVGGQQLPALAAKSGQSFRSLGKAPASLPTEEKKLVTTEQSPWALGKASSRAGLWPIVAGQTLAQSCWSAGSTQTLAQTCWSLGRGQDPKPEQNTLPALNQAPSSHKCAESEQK
Method in brief: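 In modified Tris buffer, enzyme incubated 15 min at room temperature, then substrate and [3H]SAM added; stopped at 120 min with cold SAM; transferred to a 0.5% PEI-pretreated GF/B plate, washed 3× with water, read by MicroBeta.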

[3] = biological target: Protein arginine N-methyltransferase 5 (Homo sapiens) (UniProt O14744); experiment: Inhibition of PRMT5 (unknown origin) at 50 and 100 uM preincubated for 15 mins followed by substrate and [3H]-SAM addition for 60 mins measured after further 60 mins flashplate assay
Chain of Protein arginine N-methyltransferase 5 (Homo sapiens) (O14744 whole entry): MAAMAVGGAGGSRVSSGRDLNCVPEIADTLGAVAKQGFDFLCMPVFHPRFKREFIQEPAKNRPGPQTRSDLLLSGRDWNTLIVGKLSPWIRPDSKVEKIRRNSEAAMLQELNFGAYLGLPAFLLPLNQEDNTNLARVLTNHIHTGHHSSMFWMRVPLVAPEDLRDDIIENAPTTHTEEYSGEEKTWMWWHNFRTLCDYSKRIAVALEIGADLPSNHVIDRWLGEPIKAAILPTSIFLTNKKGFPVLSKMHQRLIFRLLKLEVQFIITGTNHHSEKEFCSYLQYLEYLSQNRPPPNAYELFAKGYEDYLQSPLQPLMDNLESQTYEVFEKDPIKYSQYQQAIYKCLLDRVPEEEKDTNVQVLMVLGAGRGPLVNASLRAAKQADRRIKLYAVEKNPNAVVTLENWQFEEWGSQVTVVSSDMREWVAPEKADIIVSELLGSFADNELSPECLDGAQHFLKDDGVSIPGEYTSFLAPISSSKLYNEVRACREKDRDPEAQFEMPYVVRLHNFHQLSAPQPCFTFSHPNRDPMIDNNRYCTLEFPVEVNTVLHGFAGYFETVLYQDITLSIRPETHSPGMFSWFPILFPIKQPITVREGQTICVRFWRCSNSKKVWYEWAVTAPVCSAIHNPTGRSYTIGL
Method in brief: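 In modified Tris buffer, enzyme preincubated 15 min at room temperature; substrate and [3H]SAM added for 60 min at room temperature; stopped with cold SAM; transferred to a Flashplate for 60 min, washed 3× with water plus 0.1% Tween-20, read by MicroBeta.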

[4] = biological target: T1, Histone-lysine N-methyltransferase, H3 lysine-79 specific; experiment: Binding affinity to human N-terminal 6His-tagged DOT1L (1 to 416 residues) expressed in Escherichia coli BL21(DE3) after 150 secs by SPR-based binding assay
Target sequence in this assay (Q8TEK3 whole entry, the tested form may be a part): as the sequence (Q8TEK3 whole entry, looked up, the tested form may be a part) above

HL-60 = experiment: Cytotoxicity against human HL60 cells assessed as reduction in cell viability after 72 hrs by alamar blue assay; type: functional, cell-based; details: HL-60, 72 h
Method in brief: (§1)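 Cells cultured in RPMI 1640 with 10% FBS and 1% penicillin/streptomycin, treated with a range of concentrations or equal DMSO, 37 °C, 5% CO2, 72 h. Viability read by alamar blue (ex 544/em 590 nm); percent proliferation and IC50 curve fitted.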

K562 = experiment: Cytotoxicity against human K562 cells assessed as reduction in cell viability after 72 hrs by alamar blue assay; type: functional, cell-based; details: K562, 72 h; method in brief: as §1
MV4-11 [5] = experiment: Induction of cell cycle arrest in human MV4-11 cells assessed as accumulation at G1 phase at 12.5 uM after 48 hrs by propidium iodide/RNase-staining based flow cytometric analysis (reference value: 68.16 %); type: functional
Method in brief: (§2)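 MV4-11 cells (2 × 10^6) seeded in 12-well dishes, treated with different concentrations for 48 h, processed with a PI/RNase staining kit and analysed for cell-cycle distribution by FACSCalibur flow cytometry.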

MV4-11 [6] = experiment: Induction of cell cycle arrest in human MV4-11 cells assessed as accumulation at G2 phase at 12.5 uM after 48 hrs by propidium iodide/RNase-staining based flow cytometric analysis (reference value: 7.44 %); type: functional; method in brief: as §2
MV4-11 [7] = experiment: Induction of cell cycle arrest in human MV4-11 cells assessed as accumulation at G1 phase at 25 uM after 48 hrs by propidium iodide/RNase-staining based flow cytometric analysis (reference value: 68.16 %); type: functional; method in brief: as §2
MV4-11 [8] = experiment: Induction of cell cycle arrest in human MV4-11 cells assessed as accumulation at G2 phase at 25 uM after 48 hrs by propidium iodide/RNase-staining based flow cytometric analysis (reference value: 7.44 %); type: functional; method in brief: as §2
MV4-11 [9] = experiment: Induction of cell cycle arrest in human MV4-11 cells assessed as accumulation at G2 phase at 50 uM after 48 hrs by propidium iodide/RNase-staining based flow cytometric analysis (reference value: 7.44 %); type: functional; method in brief: as §2
MV4-11 [10] = experiment: Induction of apoptosis in human MV4-11 cells assessed as viable cells at 6.25 uM after 72 hrs by annexin V/FITC and propidium iodide staining-based flow cytometric analysis (reference value: 90.3 %); type: functional; details: MV4-11, 72 h, read-out: Activity
MV4-11 [11] = experiment: Induction of apoptosis in human MV4-11 cells assessed as late apoptotic cells at 6.25 uM after 72 hrs by annexin V/FITC and propidium iodide staining-based flow cytometric analysis (reference value: 4.02 %); type: functional
MV4-11 [12] = experiment: Induction of apoptosis in human MV4-11 cells assessed as necrotic cells at 6.25 uM after 72 hrs by annexin V/FITC and propidium iodide staining-based flow cytometric analysis (reference value: 0.04 %); type: functional
MV4-11 [13] = experiment: Induction of apoptosis in human MV4-11 cells assessed as early apoptotic cells at 12.5 uM after 72 hrs by annexin V/FITC and propidium iodide staining-based flow cytometric analysis (reference value: 5.66 %); type: functional
MV4-11 [14] = experiment: Induction of apoptosis in human MV4-11 cells assessed as necrotic cells at 12.5 uM after 72 hrs by annexin V/FITC and propidium iodide staining-based flow cytometric analysis (reference value: 0.04 %); type: functional
MV4-11 [15] = experiment: Induction of apoptosis in human MV4-11 cells assessed as viable cells at 25 uM after 72 hrs by annexin V/FITC and propidium iodide staining-based flow cytometric analysis (reference value: 90.3 %); type: functional; details: MV4-11, 72 h, read-out: Activity
MV4-11 [16] = experiment: Induction of apoptosis in human MV4-11 cells assessed as early apoptotic cells at 50 uM after 72 hrs by annexin V/FITC and propidium iodide staining-based flow cytometric analysis (reference value: 5.66 %); type: functional

inhibition [1]: > 40% | inhibition [2]: < 40% | inhibition [3]: < 40% | Kd [4]: 17.3 µM
Structure (SMILES): Fc1cccc(-c2nn3c(Cn4nnc5ccccc54)nnc3s2)c1
IC50 (HL-60): > 200 µM | IC50 (K562): > 200 µM | Activity (MV4-11 [5]): 70.27% | Activity (MV4-11 [6]): 4.35% | Activity (MV4-11 [7]): 83.18% | Activity (MV4-11 [8]): 0.99% | Activity (MV4-11 [9]): 0% | viability at 6.25 µM (MV4-11 [10]): 24.2% | Activity (MV4-11 [11]): 25% | Activity (MV4-11 [12]): 1.37% | Activity (MV4-11 [13]): 50.1% | Activity (MV4-11 [14]): 3.8% | viability at 25 µM (MV4-11 [15]): 6.76% | Activity (MV4-11 [16]): 55.2%
